Measurements gathered from unrelated publications.
Protocols differ between the studies behind these lines.
Organism: Acinetobacter baumannii
Observed: microbial growth

CC(NCCCNC(=O)c1ccc(Cl)s1)c1cc2cc(Br)ccc2[nH]1 (stereo not drawn)  MIC (broth dilution; ATCC19606): 32 µg/mL
CCCCCCC/C=C/C(=O)N1C(=O)/C(=C(/C)O)C(=O)C1CCC(=O)O (stereo not drawn)  MIC (ATCC19606): > 200 µg/mL
NC1CCc2c1[nH]c1ccc(Cl)c(Cl)c21 (stereo not drawn)  MIC (broth dilution; ATCC19606): 8 µg/mL
CCCCCCC/C=C/C(=O)N1C(=O)/C(=C(/C)O)C(=O)C1CCCCN (stereo not drawn)  MIC (ATCC19606): > 200 µg/mL
O=C(CCc1ccc(O)c(O)c1)NCCCCCCCC[P+](c1ccccc1)(c1ccccc1)c1ccccc1.[Br-]  MIC (broth dilution; ATCC19606; 18 h): > 32 µg/mL
O=C(O)c1ccc(-n2cc(/C=N/Nc3ccc(Br)cc3)c(-c3ccc4ccccc4c3)n2)cc1  MIC (ATCCBAA1605): 12.5 µg/mL
CCCCCCC/C=C/C(=O)N1C(=O)/C(=C(\O)c2ccccc2)C(=O)C1CC(C)C (stereo not drawn)  MIC (ATCC19606): > 200 µg/mL
O=[N+]([O-])c1ccc(/C=N/Nc2nc(Nc3ccccc3)nc(N3CCOCC3)n2)o1  MIC: > 120 µM
CN(C)Cc1ccc2c(N(C)C)c3c(c(O)c2c1)C(=O)C1=C(O)[C@]2(O)C(=O)C(C(N)=O)=C(O)[C@@H](N(C)C)[C@@H]2C[C@@H]1C3  MIC (broth dilution; ATCC19606): 1 µg/mL
CC(C)Oc1c(NC(=O)c2ccc(NC(=O)[C@H](CC(N)=O)NC(=O)c3ccc(NC(=O)c4ccc(C#N)s4)cc3)cc2)ccc(C(=O)Nc2ccc(C(=O)O)cc2)c1O  MIC (DSM30008): 0.125 µg/mL
CNc1nc(Cl)c2c(c1O)C(=O)C1=C(O)[C@]3(O)C(=O)C(C(N)=O)=C(O)[C@@H](N(C)C)[C@@H]3C[C@@H]1C2.Cl.Cl.Cl  MIC (broth dilution; ATCC19606): 0.031 µg/mL
O=C(CCCCCCCCCC[P+](c1ccccc1)(c1ccccc1)c1ccccc1)Nc1cc(O)c(O)c(O)c1.[Br-]  MIC (broth dilution; ATCC19606; 18 h): > 32 µg/mL
CN(C)[C@@H]1C(O)=C(C(N)=O)C(=O)[C@@]2(O)C(O)=C3C(=O)c4c(O)c(N)nc(F)c4C[C@H]3C[C@@H]12.Cl.Cl  MIC (broth dilution; ATCC19606): 0.5 µg/mL
C[C@H]1COc2c(N3CCN(C)CC3)c(F)cc3c(=O)c(C(=O)O)cn1c23  MIC (broth dilution; ATCC19606): ≤ 0.125 µg/mL
CN(C)[C@@H]1C(O)=C(C(N)=O)C(=O)[C@@]2(O)C(O)=C3C(=O)c4c(cc5ccc(-c6ccccc6)cc5c4O)C[C@H]3C[C@@H]12  MIC (broth dilution; ATCC19606): 32 µg/mL
O=C(CCCCCCCC[P+](c1ccccc1)(c1ccccc1)c1ccccc1)Nc1ccc(O)c(O)c1.[Br-]  MIC (broth dilution; ATCC19606; 18 h): > 32 µg/mL
N=C(N)c1ccc(OCc2cc(Br)cc(COc3ccc(C(=N)N)cc3)c2)cc1  MIC (broth dilution; ATCC17978): > 200 µg/mL
CNC(C)C1CCC(N)C(OC2C(N)CC(N)C(OC3OCC(C)(O)C(NC)C3O)C2O)O1 (stereo not drawn)  MIC (broth dilution; ATCC19606): 0.5 µg/mL
CN(C)CCCNc1nc(Cl)c2c(c1O)C(=O)C1=C(O)[C@]3(O)C(=O)C(C(N)=O)=C(O)[C@@H](N(C)C)[C@@H]3C[C@@H]1C2.Cl  MIC (broth dilution; ATCC19606): > 32 µg/mL
CN(Cc1ccc2cc3c(c(O)c2c1)C(=O)C1=C(O)[C@]2(O)C(=O)C(C(N)=O)=C(O)[C@@H](N(C)C)[C@@H]2C[C@@H]1C3)c1ccccc1  MIC (broth dilution; ATCC19606): 32 µg/mL
CC(C)CCNc1nc(Cl)c2c(c1O)C(=O)C1=C(O)[C@]3(O)C(=O)C(C(N)=O)=C(O)[C@@H](N(C)C)[C@@H]3C[C@@H]1C2.Cl.Cl.Cl  MIC (broth dilution; ATCC19606): 4 µg/mL
CC(C)(O/N=C(\C(=O)N[C@@H]1C(=O)N2C(C(=O)[O-])=C(C[N+]3(CCNC(=O)c4ccc(O)c(O)c4Cl)CCCC3)CS[C@H]12)c1csc(N)n1)C(=O)O  MIC (DSM30007): 0.2 µM
N=C(N)c1ccc(OCCCCCOc2ccc(C(=N)N)cc2)cc1  MIC (broth dilution; ATCC17978): > 200 µg/mL
CCCCCCC/C=C/C(=O)N1C(=O)/C(=C(/C)O)C(=O)C1Cc1ccc(O)cc1 (stereo not drawn)  MIC (ATCC19606): > 200 µg/mL
CN[C@@H]1[C@@H](O)[C@@H](O[C@@H]2[C@@H](O)[C@H](O[C@H]3OC(CNCCO)=CC[C@H]3N)[C@@H](N)C[C@H]2NC(=O)[C@@H](O)CCN)OC[C@]1(C)O  MIC: 2 µg/mL
N=C(N)c1cccc(OCc2ccc(COc3cccc(C(=N)N)c3)cc2)c1  MIC (broth dilution; ATCC17978): > 200 µg/mL
CN(C)c1cc(NC(=O)CNC(C)(C)C)c(O)c2c1C[C@H]1C[C@H]3[C@H](N(C)C)C(O)=C(C(N)=O)C(=O)[C@@]3(O)C(O)=C1C2=O  MIC (ATCC19606): 1.2 µg/mL
O=C(O)c1ccc(-n2cc(/C=N/Nc3cccc(Br)c3)c(-c3ccc(F)cc3)n2)cc1  MIC (ATCCBAA1605): 12.5 µg/mL
C[C@@H](O)[C@H]1C(=O)N2C(C(=O)O)=C(S[C@@H]3CN[C@H](C(=O)N(C)C)C3)[C@H](C)[C@H]12  MIC (broth dilution; KCCM40203; 16 h): 2 µM
NC[C@H]1O[C@H](O[C@H]2[C@H](O)[C@@H](O[C@H]3O[C@H](CO)[C@@H](O)[C@H](N)[C@H]3O)[C@H](N)C[C@@H]2N)[C@H](N)C[C@@H]1O  MIC (broth dilution; clinical isolate): > 200 µM
